This is an account of results in ChEMBL document CHEMBL1122264, “Synthesis and biological properties of thiophene ring analogues of mianserin” (J Med Chem, 1983).

For assay [1], the system named is Rattus norvegicus. In words: In vivo determination of MHPG-SO4 level in rat whole brain at a dose 10 mg/kg intraperitoneal administration. In kind it is functional. The essentials: (§1)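 Rats, five per experiment, receive test agent ip as a corn starch suspension and are sacrificed 2 h later. Whole-brain MHPG-SO4 (μg/g) is measured by the Meek and Neff procedure and expressed as a percentage of control, ± SE.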

In assay [2] the test system is Mus musculus. Description: In vivo Antagonism (ip) of 0.1 mg/kg clonidine-induced analgesia (po) determined in phenylquinone-induced writhing assay at a dose of 30 mg/kg dose; the ratio is 4/10. In kind it is functional, organism-based. The essentials: (§2)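 Male mice (18–22 g) receive the test substance ip, then clonidine 0.1 mg/kg po 30 min later. Phenylquinone is given ip 20 min after clonidine. Mice writhing 5–15 min after phenylquinone count as reactors. The result is the number of mice, out of n = 10 per experiment, in which clonidine analgesia is reversed.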

Assay [3] is filed under the species Mus musculus. Description: Antidepressant potential (duration) by using the behavioral despair model. In kind it is functional.
In assay [4] the target is T1, Cerebral cortex alpha adrenergic receptor (Bos taurus, UniProt Q28838+P18130).
T1 sequence (Q28838 whole entry): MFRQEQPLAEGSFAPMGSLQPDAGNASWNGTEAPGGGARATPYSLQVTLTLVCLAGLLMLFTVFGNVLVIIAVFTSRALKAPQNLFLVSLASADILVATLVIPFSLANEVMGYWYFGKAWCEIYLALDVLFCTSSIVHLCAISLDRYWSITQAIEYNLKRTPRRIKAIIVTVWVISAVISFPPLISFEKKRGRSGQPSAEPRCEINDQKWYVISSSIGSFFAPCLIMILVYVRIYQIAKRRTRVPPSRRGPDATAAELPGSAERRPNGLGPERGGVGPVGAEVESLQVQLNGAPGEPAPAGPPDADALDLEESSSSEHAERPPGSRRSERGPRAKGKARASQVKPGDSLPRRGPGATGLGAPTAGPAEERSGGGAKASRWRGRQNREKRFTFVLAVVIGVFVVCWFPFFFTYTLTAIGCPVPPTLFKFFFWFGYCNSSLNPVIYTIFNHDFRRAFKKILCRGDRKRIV
T1 sequence (P18130 whole entry): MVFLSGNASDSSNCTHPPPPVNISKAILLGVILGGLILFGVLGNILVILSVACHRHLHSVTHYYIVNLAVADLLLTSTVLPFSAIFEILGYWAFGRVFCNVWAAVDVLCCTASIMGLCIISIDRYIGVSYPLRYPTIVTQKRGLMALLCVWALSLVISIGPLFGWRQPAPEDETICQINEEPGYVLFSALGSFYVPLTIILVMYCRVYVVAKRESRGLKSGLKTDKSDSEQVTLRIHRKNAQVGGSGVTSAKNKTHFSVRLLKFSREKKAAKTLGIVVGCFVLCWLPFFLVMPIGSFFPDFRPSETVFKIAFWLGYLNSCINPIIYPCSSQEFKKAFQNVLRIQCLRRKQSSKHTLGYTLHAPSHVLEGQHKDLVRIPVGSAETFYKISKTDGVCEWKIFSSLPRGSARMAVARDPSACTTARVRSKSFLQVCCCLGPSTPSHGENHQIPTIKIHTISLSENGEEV
In words: In vitro binding affinity towards alpha-adrenoceptor of calf cortex membrane Site A using [3H]clonidine.

Assay [5] deals with Rattus norvegicus. Description: In vivo determination of MHPG-SO4 level in rat whole brain at a dose 3 0 mg/kg ip administration. In kind it is functional. The note with it: route intraperitoneal. Put shortly: as §1
In assay [6] the test system is Rattus norvegicus. In words: In vivo determination of MHPG-SO4 level in rat whole brain at a dose 10 mg/kg ip administration (5 rats). The note with it: route intraperitoneal. The format is functional. Put shortly:
as §1

The target of assay [7] is serotonin (5-HT) receptor (Bos taurus).
The test system of assay [8] is Rattus norvegicus. Description: In vivo determination of MHPG-SO4 level in rat whole brain at a dose 0 mg/kg intraperitoneal administration. In kind it is functional. Put shortly: as §1
Assay [9] relates to Rattus norvegicus. In words: In vivo determination of MHPG-SO4 level in rat whole brain at a dose 30 mg/kg ip administration (5 rats). The format is functional. The note with it: route intraperitoneal. The essentials:
(§3)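 Rats were given the test agent or vehicle ip as a suspension in corn starch. They were killed 2 h later, and MHPG-SO₄ was measured in whole brain in μg/g ± SE and as % of vehicle control. Five rats were used per experiment.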

The next assay has as its target Histamine H2 receptor (Cavia porcellus, UniProt P47747). In words: In vitro antihistamine activity by activation of 4-methylhistamine mediated by Histamine H2 receptor. The format is functional.
Assay [10] addresses T1, Cerebral cortex alpha adrenergic receptor. In words: In vitro binding affinity towards alpha-adrenoceptor of calf cortex membrane Site B using [3H]-clonidine.
The subject of assay [11] is Mus musculus. Description: In vivo central presynaptic alpha-blockade using [3H]rauwolscine in mice (injected iv 20 min later and the mice were sacrificed at 35 min). In kind it is functional. The note with it: read-out: ID50 (the source's name). Put shortly: (§4)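 Mice get test drug or vehicle ip at zero time, then [3H]rauwolscine iv 20 min later, and are sacrificed at 35 min. Displacement is measured in mouse forebrain. […] ID50 and 95% confidence limits follow the Granat method.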

Assay [12] in a line: (§5) In vitro antihistamine activity, by activation of guinea pig cerebral cortex adenylate cyclase by histamine mediated by both H1 and H2 receptors. The format is functional, tissue-based, Cavia porcellus. The essentials:
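Adenylate cyclase preparation from guinea pig cerebral cortex, activated by histamine (acting via H1 + H2 receptors). Percent inhibition is measured in triplicate over a wide concentration range, and IC50 is calculated from those data. Psychoyos procedure.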

For assay [13], the system named is Rattus norvegicus. In words: In vivo determination of MHPG-SO4 level in rat whole brain at a dose 20 mg/kg ip administration (5 rats). The note with it: route intraperitoneal. In kind it is functional. The essentials:
as §1

Assay [14] has as its system Rattus norvegicus. In words: In vivo determination of MHPG-SO4 level in rat whole brain at a dose 20 mg/kg intraperitoneal administration. The format is functional. The essentials: as §1
Assay [15] concerns the target Adrenergic receptor alpha. Description: In vitro binding affinity towards alpha-adreno ceptor of rat forebrain using [3H]prazosin. The essentials:
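Rat forebrain membranes, [3H]prazosin binding by the Greengrass and Bremner procedure, with ascorbic acid omitted from the incubation medium. Drugs are tested in triplicate over a wide concentration range in a single experiment.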

In assay [16] the test system is Rattus norvegicus. In words: In vivo determination of MHPG-SO4 level in rat whole brain at a dose 0 mg/kg ip administration. The note with it: route intraperitoneal. The format is functional. The essentials:
as §3

In assay [17] the test system is Mus musculus. In words: In vivo central presynaptic alpha-blockade using [3H]rauwolscine (injected iv 20 min later and the mice were sacrificed at 35 min). The note with it: read-out: ID50.
In assay [18] the test system is Rattus norvegicus. Description: In vivo determination of MHPG-SO4 level in rat whole brain at a dose 30 mg/kg ip administration. The note with it: route intraperitoneal. The format is functional. The essentials:
as §3

The nature of assay [19]: as §5.
Assay [20] deals with Mus musculus. In words: Central presynaptic alpha-blockade using [3H]rauwolscine (injected iv 20 min later and the mice were sacrificed at 35 min) (in vivo);value ranges between (1.2-5.9). The note with it: read-out: ID50 (the source's name). In kind it is functional. Put shortly: as §4
For assay [21], the system named is Mus musculus. Description: In vivo Antagonism (ip) of 0.1 mg/kg clonidine-induced analgesia (po) determined in phenylquinone-induced writhing assay at 10 mg/kg dose; the ratio being 4/10. The format is functional, organism-based. The essentials:
as §2

Assay [22] addresses serotonin (5-HT) receptor (Bos taurus). Description: In vitro binding affinity of serotonin receptor by interacting with high affinity, [3H]serotonin from calf caudate nucleus.

Activity calls are given as the source filed them.

Chain of Histamine H2 receptor (P47747 whole entry): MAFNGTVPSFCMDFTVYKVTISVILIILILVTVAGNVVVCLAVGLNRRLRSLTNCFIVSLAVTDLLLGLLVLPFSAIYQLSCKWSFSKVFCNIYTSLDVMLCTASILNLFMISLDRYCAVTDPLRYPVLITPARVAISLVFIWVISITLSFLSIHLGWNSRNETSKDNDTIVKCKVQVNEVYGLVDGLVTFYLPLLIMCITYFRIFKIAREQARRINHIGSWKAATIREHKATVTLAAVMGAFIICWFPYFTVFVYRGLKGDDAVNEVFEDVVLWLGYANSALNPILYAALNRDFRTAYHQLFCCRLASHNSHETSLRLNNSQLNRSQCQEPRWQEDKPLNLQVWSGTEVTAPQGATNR

Take `CN1CCN2c3ccccc3Cc3ccsc3C2C1` (stereo unspecified): the MHPG_SO4 in the assay on Rattus norvegicus [1] came out at 0.15 µg/g; with Rattus norvegicus [8] it was 0.11 µg/g. The Antagonism result in the assay on Mus musculus [2] is “Partially active”. This compound returned a Duration in the assay listed under Mus musculus [3] of 185 s. Moreover, the IC50 in assay [4] came to 0.003 µM; in [7] it was 0.5 µM; against Histamine H2 receptor, 19 µM; in assay [10], 0.003 µM; in [12], 0.28 µM; in assay [15], 1.4 µM. Also, the MHPG SO4 was 0.27 µg/g in the assay with Rattus norvegicus [5] and 0.21 µg/g in the assay on Rattus norvegicus [14]. In addition, the Control in the assay on Rattus norvegicus [6] is recorded as 136%; with Rattus norvegicus [9], 245%; in the assay on Rattus norvegicus [13], 191%. The ED50 with Mus musculus [11] was found to be 3.3 mg/kg.

Compound `CN1CCN2c3ccccc3Cc3ccccc3C2C1.Cl` (stereo unspecified) [MIANSERIN HYDROCHLORIDE] registered an MHPG_SO4 in the assay with Rattus norvegicus [16] of 0.11 µg/g. The Duration in the assay listed under Mus musculus [3] was 186 s. The ED50 with Mus musculus [17] amounted to 3.7 mg/kg. The same compound showed an MHPG SO4 with Rattus norvegicus [18] of 0.19 µg/g. This compound also showed a Control in the assay with Rattus norvegicus [9] of 180%. Also, the IC50 turned out to be 3.8 µM on Histamine H2 receptor and 0.19 µM in assay [19].

For `CN1CCN2c3ccccc3Cc3sccc3C2C1` (stereo unspecified), the ED50 in the assay on Mus musculus [20] was 2.7 mg/kg. For the same compound, the Antagonism result in the assay on Mus musculus [21] was “Partially active”. The IC50 in assay [4] is 0.002 µM; in assay [22] it was 0.1 µM; at Histamine H2 receptor it was 7.2 µM; in assay [10], 0.003 µM; in assay [12], 0.09 µM; in assay [15], 0.3 µM.
